Source: ChEMBL document CHEMBL1124512, “Synthesis of 3-deazaneplanocin A, a powerful inhibitor of S-adenosylhomocysteine hydrolase with potent and selective in vitro and in vivo antiviral activities” (1989)
In brackets after ≈: the same amount, converted by molar mass. Several values for one entry are separate records, joined by “and”; a condition that tells them apart may be missing. Equal entries are not always repeated.

Columns and labels:
[1] = system: Vesicular stomatitis virus; assay: (§1) Viral rating activity against vesicular stomatitis viral strain Indiana in L929 cell line; assay type: functional
Procedure, shortened: (§2)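 Virus rating is a weighted score combining the degree of inhibition of the virus-induced cytopathogenic effect with the degree of cytotoxicity. USAMRIID ratings were multiplied by 3 to convert them to the Ehrlich scale.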

[2] = Ratio of minimum toxic compound concentration to inhibitory dose against vesicular stomatitis viral strain Indiana in L929 cell line; assay type: functional
Procedure, shortened: (§3)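 Selectivity index is the minimum toxic drug concentration (μg/mL) divided by the ID50 for inhibition of the virus-induced cytopathogenic effect.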

Mus musculus [3] = assay: In vivo anti-viral activity against Vaccinia tailpox mice model at dose 8 mg/kg (tested on 19 mice - Experiment 2); assay type: functional
Mus musculus [4] = assay: In vivo anti-viral activity against Vaccinia tailpox mice model at dose 8 mg/kg (tested on 20 mice - Experiment 1); assay type: functional
Mus musculus [5] = assay: In vivo anti-viral activity against Vaccinia tailpox mice model at dose 4 mg/kg (tested on 20 mice - Experiment 2); assay type: functional
Human respirovirus 3 [6] = assay: Inhibitory dose against Parainfluenza type 3 viral strain Huebner C243 in H.Ep-2 cell line; assay type: functional; details: Human respirovirus 3, HEp-2; read-out: ID50 (the source's name)
Human respirovirus 3 [7] = assay: Viral rating activity against Parainfluenza type 3 viral strain Huebner C243 in H.Ep-2 cell line; assay type: functional; procedure, shortened: as §2
[8] = system: Vesicular stomatitis virus; assay: as §1; assay type: functional; procedure, shortened: as §2; remark: listed apart in the source
Yellow fever virus [9] = assay: Inhibitory dose against yellow fever viral strain Asibi in vero cell line; assay type: functional; details: read-out: ID50 (the source's name)
Yellow fever virus [10] = assay: Viral rating activity against yellow fever viral strain Asibi in vero cell line; assay type: functional; procedure, shortened: as §2
Vaccinia virus [11] = assay: Viral rating activity against vaccinia viral strain Lederle CA in vero cell line; assay type: functional, Orthopoxvirus vaccinia; procedure, shortened: as §2
[12] = Ratio of minimum toxic compound concentration to inhibitory dose against Parainfluenza type 3 viral strain Huebner C243 in H.Ep-2 cell line; assay type: functional; procedure, shortened: as §3
[13] = Ratio of minimum toxic compound concentration to inhibitory dose against yellow fever viral strain Asibi in vero cell line; assay type: functional; procedure, shortened: as §3
[14] = system: Vesicular stomatitis virus; assay: Inhibitory dose against vesicular stomatitis viral strain Indiana in L929 cell line; assay type: functional
Yellow fever virus [15] = assay: Viral rating of activity against yellow fever viral strain Asibi in vero cell line; assay type: functional; procedure, shortened: as §2
Mus musculus [16] = assay: In vivo anti-viral activity against Vaccinia tailpox mice model at dose 300 mg/kg (tested on 20 mice - Experiment 1); assay type: functional
Vaccinia virus [17] = assay: Inhibitory dose against vaccinia viral strain Lederle CA in vero cell line; assay type: functional, Orthopoxvirus vaccinia
[18] = Ratio of minimum toxic compound concentration to inhibitory dose against vaccinia viral strain Lederle CA in vero cell line; assay type: functional; procedure, shortened: as §3
Mus musculus [19] = assay: In vivo anti-viral activity against Vaccinia tailpox mice model at dose 300 mg/kg (tested on 20 mice - Experiment 2); assay type: functional

**Q.** For `Nc1nccc2c1ncn2[C@@H]1C[C@H](CO)[C@@H](O)[C@H]1O` [3-DEAZAARISTEROMYCIN A], which VR [1] is on record?
**A.** The VR was 3.1 and 3.2 and 3.5 and 3.3.

**Q.** And the Selectivity index [2]?
**A.** Its Selectivity index is 3.6 and 3.8 and 7.2.

**Q.** Which results are given for `Nc1nccc2c1ncn2C1C=C(CO)C(O)C1O` (stereo not drawn) [3-DEAZANEPLANOCIN A]?
**A.** Protection (Mus musculus [3]): 84%; Protection (Mus musculus [4]): 74%; Protection (Mus musculus [5]): 82%; IC50 (Human respirovirus 3 [6]): 0.05 mg/L (≈ 0.191 µM); VR (Human respirovirus 3 [7]): 3.6; VR [1]: 4.7; VR [8]: 3.6 and 4.2; IC50 (Yellow fever virus [9]): 1 mg/L (≈ 3.81 µM); VR (Yellow fever virus [10]): 2.9; VR (Vaccinia virus [11]): 3.1 and 5.4 and 4.5; Selectivity index [12]: 2; Selectivity index [13]: 0.3; ID50 [14]: 0.07 mg/L and 0.2 mg/L; IC50 ([14]; read-out: ID50 (the source's name)): 0.3 mg/L (≈ 1.14 µM)

**Q.** Which results are given for `NC(=O)c1ncn([C@@H]2O[C@H](CO)[C@@H](O)[C@H]2O)n1` [RIBAVIRIN]?
**A.** IC50 (Human respirovirus 3 [6]): 17.5 mg/L (≈ 71.7 µM); VR (Human respirovirus 3 [7]): 2.5; Selectivity index [12]: 5.7

**Q.** Which IC50 (Yellow fever virus [9]) does the source give for `c1c[se]cn1` [SELENAZOLE] here?
**A.** The IC50 was 3.3 mg/L (≈ 25 µM).

**Q.** What about the VR (Yellow fever virus [15]) of the same molecule?
**A.** The VR was 2.4.

**Q.** What about the Selectivity index [13] of the same molecule?
**A.** Its Selectivity index is 1.

**Q.** What does the source list for `Nc1ncnc2c1ncn2[C@@H]1O[C@H](CO)[C@@H](O)[C@@H]1O` [VIDARABINE]?
**A.** Protection (Mus musculus [16]): 56%; ID50 (Vaccinia virus [17]): 1 mg/L and 1.8 mg/L; IC50 (Vaccinia virus [17]; Orthopoxvirus vaccinia, Vero, read-out: ID50 (the source's name)): 2 mg/L (≈ 7.48 µM); VR (Vaccinia virus [11]): 3.7 and 4.2 and 3.6; Selectivity index [18]: 16.3 and 32.2 and 17.9; Protection (Mus musculus [19]): 88%
